Measured values: PMC10091778 (Drug Development Research, 2022)
One block for each compound: values may come before it.

Columns and labels:
[1] = system: Hep3B hepatocellular carcinoma cells; details: 35 µM for 24 h; ref Lu et al., 2022; cited from earlier work
HL‐60 cells [2] = assay: Sub-G1 DNA fragmentation analysis by flow cytometry; type: cell-based, human; details: 6 µM, 72 h; mean ± SD; untreated 11.7 ± 1.2%
HL‐60 cells [3] = assay: Annexin V / propidium iodide flow cytometry; type: cell-based, human; details: 6 µM, 24 h, mean ± SD
Method in brief: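 HL-60 cells (100,000) were treated for 24 h at 1, 3 or 6 µM, then resuspended in Annexin V binding buffer (0.01 M HEPES, 0.14 M NaCl, 2.5 mM CaCl2). Annexin V-Alexa 488 was added for 15 min in the dark at room temperature, then PI (10 µg/ml). Quadrant percentages were taken by flow cytometry; three biological replicates, mean ± SD; two-tailed t test against untreated.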

[4] = system: 4T1 murine triple negative breast cancer cells; assay: Resazurin cell viability assay on 4T1 cells; type: cell-based; details: Mus musculus, 4T1, 72 h, read-out: IC50 4T1
Method in brief: (§1)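 Cells were seeded in 96-well plates (4T1 10,000, A549 10,000, HL-60 20,000 per well), with adherent lines settling overnight. Test compound came from a 10 mM DMSO stock, serially diluted in medium to 1.56–50 µM (some 39 nM–12.5 µM), for 72 h; three biological replicates. Resazurin (0.15 mg/ml stock, 20 µl per 100 µl) ran 2 h at 37 °C, read at 530/580 nm. Viability was set against untreated and blank wells; IC50 from curves.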

[5] = system: HL‐60 human acute promyelocytic leukemia cells; assay: Resazurin cell viability assay on HL-60 cells; type: cell-based; details: HL-60, 72 h, read-out: IC50 HL‐60
Method in brief: as §1

[6] = system: 4T1 breast carcinoma cells; assay: 4T1 murine breast cancer model; type: in vivo, BALB/c mice; details: 27th day; 60 mg/kg daily i.p.; mean ± SEM, n = 10; untreated 768 ± 134
HL‐60 cells [7] = assay: Mitochondrial membrane depolarization by JC-1 staining; type: cell-based, human; details: 16 h, untreated 7.6 ± 0.6%
[8] = system: 4T1, A549, and HL‐60 cells; type: cell-based; details: resazurin assay, 72 h, up to 50 µM, three cancer cell lines
Method in brief: as §1

[9] = system: A431 epidermoid carcinoma cancer cell line; details: 15 µM treatment; ref LaBarbera et al., 2009; cited from earlier work

Compound: C=CC(C)(CC/C=C(\C)CCC=C(C)C)S(=O)(=O)CCN=C(N)N (stereo not drawn) [(−)‐Agelasidine A]
- Apoptosis and mitochondrial effect in Hep3B, in words [1]: Annexin V+ apoptosis and mitochondrial membrane depolarization

- IC50 [4]: 3.1 µM
- IC50 [5]: 4.03 µM
Compound: Nc1nc(-c2cccc(NC(=O)c3cc4cc(Cl)ccc4[nH]3)c2)c(C(=O)c2ccccc2)[nH]1 [Compound 29, N‐(3‐(2‐amino‐5‐benzoyl‐1H‐imidazol‐4‐yl)phenyl)‐5‐chloro‐1H‐indole‐2‐carboxamide]
- DNA fragmentation (sub‐G1 population) of HL‐60 cells (HL‐60 cells [2]): 64.3 ± 2.1%
- Early apoptotic cells (AnnV+/PI−) (HL‐60 cells [3]; untreated 1.9 ± 0.5%): 11.4 ± 1.1%
- Necrotic cells (AnnV−/PI+) (HL‐60 cells [3]; untreated 3.6 ± 1.6%): 5.9 ± 1.1%
- Late apoptotic cells (AnnV+/PI+) (HL‐60 cells [3]; untreated 9.5 ± 2.7%): 44.7 ± 4.8%
- Living cells (AnnV−/PI−) (HL‐60 cells [3]; untreated 85 ± 3.9%): 37.8 ± 4.6%
- 4T1 tumor volume [6]: 443 ± 54 mm^3
- Cells with green JC‐1 accumulation (depolarized MMP) (HL‐60 cells [7]; 3 µM): 9.4 ± 1.1%
- Cells with green JC‐1 monomers (depolarized MMP) (HL‐60 cells [7]; 6 µM): 29.7 ± 2.1%
- Cytotoxic / antiproliferative activity in words [8]: hampered the viability of all three tested cell lines

Compound: Naamidine A
- Apoptotic effect in A431, in words [9]: apoptotic effects
